Reference: ChEMBL document CHEMBL1155659, “Chemistry of sponges. 19. Novel bioactive metabolites from Hamigera tarangaensis” (J Nat Prod, 2000)
Calls of active or inactive are those of the source. The rule behind the calls is not given here.

Experiments:
[1] = system: Herpesviridae sp.; assay: Antiviral activity against Herpesvirus; type: functional
Summary of the method: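 Disk-based antiviral test, sample loaded at 132 μg per disk onto herpes-virus-infected cell wells; read-out is percent virus inhibition, with cytotoxicity scored across the whole well.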

[2] = system: Bacillus subtilis; assay: Antibacterial activity against Bacillus subtilis at 156 ug; type: functional; conditions: read-out: IZ
[3] = system: P388; assay: Cytotoxicity against mouse P388 cells; type: functional, cell-based
[4] = system: Trichophyton mentagrophytes; assay: Antifungal activity against Trichophyton mentagrophytes; type: functional, organism-based
[5] = system: Bacillus subtilis; assay: Antibacterial activity against Bacillus subtilis at 96 ug; type: functional; conditions: read-out: IZ
[6] = system: Escherichia coli; assay: Antibacterial activity against Escherichia coli; type: functional, organism-based
[7] = system: Enterovirus C; assay: Antiviral activity against Poliovirus; type: functional
Summary of the method: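 Disk assay at 132 μg per disk, scored as percent virus inhibition, with cytotoxicity assessed across the whole well.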

[8] = system: Candida albicans; assay: Antifungal activity against Candida albicans; type: functional, organism-based
[9] = system: Bacillus subtilis; assay: Antibacterial activity against Bacillus subtilis at 150 ug; type: functional; conditions: read-out: IZ
[10] = system: Bacillus subtilis; assay: Antibacterial activity against Bacillus subtilis; type: functional, organism-based

Structure (SMILES): Cc1cc([C@H]2[C@@H](C(C)C)CC[C@@]2(C)CC(=O)O)c2c(c1Br)O[C@H](C)NC2=O
- Activity [1]: inactive
- zone of inhibition at 156 µg/disc [2]: 3 mm
- IC50 [3]: 74.2 µM
- Activity [4]: inactive
- zone of inhibition at 96 µg/disc [5]: 3 mm
- Activity [6]: inactive
- Activity [7]: inactive
- Activity [8]: inactive
- zone of inhibition at 150 µg/disc [9]: 3 mm

Structure (SMILES): COC(=O)[C@]1(O)C(=O)c2c(O)cc(C)cc2[C@H]2[C@@H](C(C)C)CC[C@]21C
- Activity [1]: inactive
- Activity [4]: inactive
- Activity [6]: inactive
- Activity [7]: inactive
- Activity [8]: inactive

Structure (SMILES): COC(=O)[C@]1(O)C(=O)c2c(cc(C)c(Br)c2O)[C@H]2[C@@H](C(C)C)CC[C@]21C
- Activity [1]: inactive
- Activity [10]: inactive
- Activity [4]: inactive
- Activity [6]: inactive
- Activity [7]: inactive
- Activity [8]: inactive

Structure (SMILES): Cc1c(Br)c(O)c2c(c1Br)[C@H]1[C@@H](C(C)C)CC[C@@]1(C)C(=O)C2=O [4-BROMOHAMIGERAN B]
- Activity [1]: inactive
- IC50 [3]: 13.9 µM
- Activity [4]: inactive
- Activity [6]: inactive
- Activity [7]: inactive
- Activity [8]: inactive

Structure (SMILES): Cc1cc2c(c(O)c1Br)C(=O)C(=O)[C@]1(C)CC[C@H](C(C)C)[C@H]21 [HAMIGERAN B]
- inhibition (INH) [1]: 100%
- Activity [6]: inactive
- inhibition (INH) [7]: 100%
- Activity [8]: inactive

Structure (SMILES): CC(=O)O[C@H]1C(=O)C(=O)c2c(cc(C)c(Br)c2O)[C@H]2[C@@H](C(C)C)CC[C@@]12C [HAMIGERAN C]
- Activity [1]: inactive
- zone of inhibition at 156 µg/disc [2]: 3 mm
- IC50 [3]: 16 µM
- zone of inhibition at 96 µg/disc [5]: 3 mm
- Activity [6]: inactive
- Activity [7]: inactive
- Activity [8]: inactive
- zone of inhibition at 150 µg/disc [9]: 3 mm

Structure (SMILES): Cc1cc2c3c(c1Br)O[C@H](C)N=C3C(=O)C[C@]1(C)CC[C@H](C(C)C)[C@H]21 [HAMIGERAN D]
- Activity [1]: inactive
- zone of inhibition at 156 µg/disc [2]: 3 mm
- IC50 [3]: 8 µM
- zone of inhibition at 96 µg/disc [5]: 3 mm
- Activity [6]: inactive
- Activity [7]: inactive
- Activity [8]: inactive
- zone of inhibition at 150 µg/disc [9]: 3 mm

Structure (SMILES): CCOC(=O)c1c([C@H]2[C@@H](C(C)C)CC[C@@]2(C)C(=O)OCC)cc(C)c(Br)c1OCC [TRYETHYLHAMIGERAN E]
- Activity [1]: inactive
- Activity [10]: inactive
- IC50 [3]: 54.2 µM
- Activity [4]: inactive
- Activity [6]: inactive
- Activity [7]: inactive
- Activity [8]: inactive
